# Target: Mitogen-activated protein kinase 10 (Rattus norvegicus, UniProt P49187)
# Test: Inhibition of rat c-Jun N-terminal kinase 3
# Summary of the method: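 GST-JNK3 was preactivated overnight at room temperature with GST-JNKK2 and ATP-γ-S, then dialysed. The enzyme (0.5 µg) was incubated with biotinylated GST-c-Jun (1 µg) and 2 µM ³³P-γ-ATP in 50 mM Tris-HCl pH 8.0, 10 mM MgCl₂, 1 mM DTT and 100 µM NaVO₄ for 120 min at room temperature. Reaction stopped with EDTA; phosphorylation detected by streptavidin SPA beads and scintillation counting. Values from triplicates.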
# Sequence of Mitogen-activated protein kinase 10 (P49187 whole entry): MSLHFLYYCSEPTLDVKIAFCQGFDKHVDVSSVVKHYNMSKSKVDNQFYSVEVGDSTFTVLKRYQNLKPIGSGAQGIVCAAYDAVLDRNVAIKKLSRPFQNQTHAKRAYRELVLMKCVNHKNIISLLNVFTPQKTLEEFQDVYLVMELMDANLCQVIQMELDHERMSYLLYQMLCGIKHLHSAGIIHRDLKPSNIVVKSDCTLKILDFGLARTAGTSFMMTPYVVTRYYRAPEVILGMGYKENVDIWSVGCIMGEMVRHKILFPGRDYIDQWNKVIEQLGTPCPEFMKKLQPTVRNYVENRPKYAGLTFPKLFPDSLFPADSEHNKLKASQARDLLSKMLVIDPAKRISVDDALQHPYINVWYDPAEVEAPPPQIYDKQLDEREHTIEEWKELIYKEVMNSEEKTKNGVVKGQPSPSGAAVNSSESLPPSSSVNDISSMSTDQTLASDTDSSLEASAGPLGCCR
row,SMILES,IC50
1,N#CC(c1ccnc(NCCc2c[nH]cn2)n1)c1nc2ccccc2s1 (stereo not drawn),0.08 µM
2,"N#CC(c1ccnc(Cl)n1)c1nc2ccccc2s1 (stereo not drawn) [(2Z)-1,3-benzothiazol-2(3H)-ylidene(2-chloropyrimidin-4-yl)acetonitrile]",0.25 µM
3,"N#CC(c1ccncn1)c1nc2ccccc2s1 (stereo not drawn) [(2Z)-1,3-benzothiazol-2(3H)-ylidene(pyrimidin-4-yl)acetonitrile]",> 5 µM
4,CCCN(CCC)c1nccc(C(C#N)c2nc3ccccc3s2)n1 (stereo not drawn) [[3H-Benzothiazol-(2Z)-ylidene]-(2-dipropylamino-pyrimidin-4-yl)-acetonitrile],> 5 µM
5,Cc1ccc(CCNc2nccc(C(C#N)c3nc4ccccc4s3)n2)cc1 (stereo not drawn) [[3H-Benzothiazol-(2Z)-ylidene]-[2-(2-p-tolyl-ethylamino)-pyrimidin-4-yl]-acetonitrile],> 5 µM
6,N#CC(c1ccnc(NCCc2ccccn2)n1)c1nc2ccccc2s1 (stereo not drawn) [[3H-Benzothiazol-(2Z)-ylidene]-[2-(2-pyridin-2-yl-ethylamino)-pyrimidin-4-yl]-acetonitrile],0.25 µM
7,"N#CC(c1ccnc(NCCc2ccc(Cl)c(Cl)c2)n1)c1nc2ccccc2s1 (stereo not drawn) [[3H-Benzothiazol-(2Z)-ylidene]-{2-[2-(3,4-dichloro-phenyl)-ethylamino]-pyrimidin-4-yl}-acetonitrile]",> 5 µM
8,N#CC(c1ccnc(NCCc2ccc(Br)cc2)n1)c1nc2ccccc2s1 (stereo not drawn) [[3H-Benzothiazol-(2Z)-ylidene]-{2-[2-(4-bromo-phenyl)-ethylamino]-pyrimidin-4-yl}-acetonitrile],> 5 µM
9,N#CC(c1ccnc(NCCc2ccc(F)cc2)n1)c1nc2ccccc2s1 (stereo not drawn) [[3H-Benzothiazol-(2Z)-ylidene]-{2-[2-(4-fluoro-phenyl)-ethylamino]-pyrimidin-4-yl}-acetonitrile],> 5 µM
10,N#CC(c1ccnc(NCCc2ccc(N)cc2)n1)c1nc2ccccc2s1 (stereo not drawn) [{2-[2-(4-Amino-phenyl)-ethylamino]-pyrimidin-4-yl}-[3H-benzothiazol-(2Z)-ylidene]-acetonitrile],0.08 µM

# Continued, values first:
row,IC50,SMILES
1,> 5 µM,"Cc1cc(C(C#N)c2nc3ccccc3s2)nc(Cl)n1 (stereo not drawn) [(2Z)-1,3-benzothiazol-2(3H)-ylidene(2-chloro-6-methylpyrimidin-4-yl)acetonitrile]"
2,> 5 µM,"N#CC(c1cccc(Cl)n1)c1nc2ccccc2s1 (stereo not drawn) [(2Z)-1,3-benzothiazol-2(3H)-ylidene(6-chloropyridin-2-yl)acetonitrile]"
3,> 5 µM,"N#CC(c1nc2ccccc2[nH]1)c1nc(Cl)ncc1Br (stereo not drawn) [(5-Bromo-2-chloro-pyrimidin-4-yl)-(1,3-dihydro-benzoimidazol-2-ylidene)-acetonitrile]"
4,> 5 µM,CCOC(=O)C(c1ccnc(Cl)n1)c1nc2ccccc2s1 (stereo not drawn) [[3H-Benzothiazol-(2Z)-ylidene]-(2-chloro-pyrimidin-4-yl)-acetic acid ethyl ester]
5,> 5 µM,N#CC(c1ccnc(NCCc2ccccc2)n1)c1nc2ccccc2s1 (stereo not drawn) [[3H-Benzothiazol-(2Z)-ylidene]-(2-phenethylamino-pyrimidin-4-yl)-acetonitrile]
6,> 5 µM,CCCNc1nccc(C(C#N)c2nc3ccccc3s2)n1 (stereo not drawn) [[3H-Benzothiazol-(2Z)-ylidene]-(2-propylamino-pyrimidin-4-yl)-acetonitrile]
7,> 5 µM,N#CC(c1ccnc(NCCc2cccc(Cl)c2)n1)c1nc2ccccc2s1 (stereo not drawn) [[3H-Benzothiazol-(2Z)-ylidene]-{2-[2-(3-chloro-phenyl)-ethylamino]-pyrimidin-4-yl}-acetonitrile]
8,> 5 µM,N#CC(c1ccnc(NCc2nnn[nH]2)n1)c1nc2ccccc2s1 (stereo not drawn) [[3H-Benzothiazol-(2Z)-ylidene]-{2-[(1H-tetrazol-5-ylmethyl)-amino]-pyrimidin-4-yl}-acetonitrile]

# Reference: BindingDB's records for doi:10.1021/jm0310986 (Serono Pharmaceutical Research Institute, 2005)
